Measurements pooled from the literature.
Protocols differ between the studies behind these lines. pEC50, pIC50: −log10 of the molar value.
Cell line: T47D
Read-out: cell growth or viability

C[C@H](Nc1ccc2c(c1)OCCn1cc(N3C(=O)OC[C@H]3C(F)F)nc1-2)C(N)=O — pEC50 (ATP luminescence; 5 days): 7.51
COC(=O)c1cc(C(C)=NNc2nc(-c3ccc4c(c3)OCCCO4)cs2)ccc1O — pIC50 (MTT; 96 h): 4.67
C=C[C@]1(C)C=C2CC[C@H]3C(C)(C)CCC[C@]3(C)[C@H]2CC1 — pIC50 (MTT; 75 h): 3.80
COC(=O)c1cc(C(C)=NNc2nc(-c3ccc(C)cc3)cs2)ccc1O — pIC50 (MTT; 96 h): 4.62
CN(C)c1cccc2c(S(=O)(=O)NCCCCN=C=S)cccc12 — pIC50 (MTT; 24 h): 4.68
COc1cccc2c1C(=O)c1c(O)c3c(c(O)c1C2=O)C[C@@](O)(C(=O)CO)C[C@@H]3O[C@H]1C[C@H](N)[C@H](O)[C@H](C)O1 — pIC50 (MTT; 24 h): 4.12
COc1cccc2c1C(=O)c1c(O)c3c(c(O)c1C2=O)C[C@@](O)(C(=O)CO)C[C@@H]3O[C@H]1C[C@H](N)[C@H](O)[C@H](C)O1 — pIC50 (MTT; 75 h): 6.57
Cc1c(Cl)c(=O)oc2cc(OCCCCSC#N)ccc12 — GI50 (SRB): 24 µM
CS(=O)(=O)NCCCCN=C=S — pIC50 (MTT; 24 h): 4.57
N#CSCCCCOc1ccc2c(-c3ccccc3)cc(=O)oc2c1 — GI50 (SRB): 34 µM
Cc1nc(NC(=O)N2CCC[C@H]2C(N)=O)sc1-c1ccnc(C(C)(C)C(F)(F)F)c1 — pEC50 (ATP luminescence; 5 days): 6.35
